Test results reported in ChEMBL document CHEMBL1134778, “Amino acid phosphoramidate monoesters of 3'-azido-3'-deoxythymidine: relationship between antiviral potency and intracellular metabolism” (J Med Chem, 2001).

Columns and labels:
[1] = test system: CCRF-CEM; assay: Effective concentration of required to inhibit the replication of HIV-1 BY 50% in CEM cells; format: functional, cell-based; conditions: Homo sapiens
Method in brief: (§1)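 PHA-stimulated CEM cells infected 3 h at 37 °C with LAI/HIV-1 (10 000 DPM RT activity/10^6 cells), then washed. Resuspended at 2.5 × 10^5 cells/mL in medium with 10 U/mL IL-2. Drugs in ddH2O added to duplicate or triplicate cultures. Held 6 days at 37 °C; supernatant p24 measured by ELISA.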

[2] = species on record: Homo sapiens; assay: (§2) Intracellular of AZT-TP concentrations in LAI/HIV-1 infected PMBCs was determined at a conc of 10 uM); format: functional, organism-based
Method in brief: (§3)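 PHA-stimulated, LAI/HIV-1-infected PBMCs (donor 2) at 10^6 cells/mL, triplicate, given 10 µM compound ± 50 µM thymidine for 18 h at 37 °C. Cells washed, extracted in 60% methanol overnight at −20 °C, dried and reconstituted. AZT-TP quantified by inhibition of recombinant HIV-1 RT (poly(rA)-oligo(dT), 3H-TTP, 2 h at 37 °C) relative to AZT-TP standards; pmol/10^6 cells.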

[3] = species on record: Homo sapiens; assay: as §2; format: functional, organism-based; method in brief: as §3; remark: listed apart in the source
[4] = species on record: Homo sapiens; assay: Effective concentration of required to inhibit the replication of HIV-1 BY 50% in PMBCs from donor 1; format: functional, organism-based
[5] = species on record: Homo sapiens; assay: Effective concentration of required to inhibit the replication of HIV-1 BY 50% in PMBCs from donor 2; format: functional, organism-based
[6] = species on record: Homo sapiens; assay: Effective concentration required to inhibit the replication of HIV-1 by 50% in PMBCs in the absence of thymidine; format: functional, organism-based
[7] = species on record: Homo sapiens; assay: Effective concentration required to inhibit the replication of HIV-1 by 50% in PMBCs in the presence of thymidine; format: functional, organism-based
[8] = species on record: Homo sapiens; assay: Effective concentration required to inhibit the replication of HIV-1 with 2 hr pretreatment of activated PBMCs; format: functional, organism-based
Method in brief: (§4)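 Uninfected PHA-stimulated PBMCs (2.5 × 10^5 cells/mL) given compound in ddH2O in triplicate for 2 h at 37 °C, then LAI/HIV-1 (5000 DPM/10^6 cells) added. In parallel cultures, cells were infected 3 h first and then treated. After 6 days at 37 °C, supernatant RT activity measured.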

[9] = species on record: Homo sapiens; assay: Effective concentration required to inhibit the replication of HIV-1 with no pretreatment of activated PBMCs; format: functional, organism-based; method in brief: as §4
[10] = test system: U1; assay: Antiviral activity was determined in chronically infected U1 cell line with HIV-1; format: functional, cell-based; conditions: Homo sapiens
Method in brief: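 HIV-1 chronically infected U1 cells (1.5 × 10^5 cells/well) in RPMI 1640 with 10% FBS and 10 ng/mL TNF-α. Compound in ddH2O added to duplicate cultures. Incubated 48 h at 37 °C, 5% CO2. Supernatant p24gag measured by ELISA; XTT assay run on the remaining culture.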

[11] = species on record: Homo sapiens; assay: Concentration required to kill 50% of PBMCs; format: functional, organism-based
Method in brief: (§5)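 Uninfected PHA-stimulated PBMCs or CEM cells plated at 2.5 × 10^5 cells/well with diluted drug. Incubated 6 days at 37 °C, 10% CO2. XTT/PMS added and incubated 4 h at 37 °C. Absorbance read at 450 nm, 630 nm reference.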

[12] = test system: Human immunodeficiency virus 1; assay: Concentration required to inhibit HIV-1 replication by 50% in activated PBMCs
[13] = test system: Human immunodeficiency virus 1; assay: Concentration required to inhibit the production of proviral DNA in unactivated PBMCs
[14] = test system: CCRF-CEM; assay: Concentration required to kill 50% of CEM cells; format: functional, cell-based; conditions: Homo sapiens; method in brief: as §5
[15] = species on record: Homo sapiens; assay: Effective concentration required to inhibit the replication of HIV-1 by 50% in PMBCs from donor 1; format: functional, organism-based
[16] = species on record: Homo sapiens; assay: Effective concentration required to inhibit the replication of HIV-1 by 50% in PMBCs from donor 2; format: functional, organism-based
[17] = species on record: Homo sapiens; assay: Inhibition of Phosphoramidase activity with AZT L-amino acid carbamates; format: functional; conditions: concentration not given here
Method in brief: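 CEM cells (1.5 × 10^8) sonicated in 1 mL 20 mM Tris-HCl, 500 mM NaCl, pH 7.5. Whole lysate incubated 45 min at 37 °C with phosphoramidate (from 10 mM water stock) and carbamate (from 10 mM DMSO stock), then stopped with methanol. AZT-MP quantified by RP-HPLC-RIA against a no-carbamate control. Mean of two experiments.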

[18] = test system: CCRF-CEM; assay: Effective concentration to inhibit HIV-1 replication by 50% in CEM cells; format: functional, cell-based; conditions: Homo sapiens; method in brief: as §1
[19] = species on record: Homo sapiens; assay: Effective concentration to inhibit HIV-1 replication by 50% in PMBCs cells from donor 1; format: functional, cell-based
[20] = species on record: Homo sapiens; assay: Effective concentration to inhibit HIV-1 replication by 50% in PMBCs cells from donor 2; format: functional, cell-based
Method in brief: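 Ficoll-isolated human PBMCs, PHA-stimulated, grown in RPMI 1640 with 10% heat-inactivated FBS, penicillin/streptomycin and IL-2 (10 U/mL) at 37 °C. Cells were infected with LAI/HIV-1, and compounds in ddH2O were added to duplicate or triplicate cultures. After 6 days, supernatant viral RT activity was measured.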

[21] = species on record: Homo sapiens; assay: Concentration required to kill 50% of PBMCs cells; format: functional, cell-based; conditions: PBMC; method in brief: as §5
[22] = Inhibition of AZT-MP production by cell free extracts of CEM cells; format: functional, Homo sapiens, CCRF-CEM; parameters: unit not given here
Method in brief: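 CEM cells (1.5 × 10^8) sonicated in 1 mL 20 mM Tris-HCl, 500 mM NaCl, pH 7.5. Lysate incubated with phosphoramidate and carbamate, each added from 10 mM stock, for 45 min at 37 °C, then stopped with methanol. AZT-MP quantified by RP-HPLC-RIA against a no-carbamate control. Mean of two experiments.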

[23] = species on record: Homo sapiens; assay: Effective concentration required to inhibit the replication of HIV-1 in activated PBMCs; format: functional, organism-based
Method in brief: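 PBMCs held 2 days either resting (no PHA, no IL-2) or with 10 μg/mL PHA, then IL-2 10 U/mL. Nonadherent cells infected with LAI/HIV-1 (5000 DPM/10^6 cells) for 3 h and washed. Plated at 2.5 × 10^5 cells/mL, compounds added in triplicate, 6 days at 37 °C. Supernatant RT activity measured; proviral gag DNA by PCR normalised to IFN-β1.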

Cc1cn([C@H]2C[C@H](N=[N+]=[N-])[C@@H](CO)O2)c(=O)[nH]c1=O [ZIDOVUDINE]
EC50 [1]: < 1 nM
Concentration (pM (10e6*cells)-1) [2]: 0.69
Concentration (pM (10e6*cells)-1) [3]: 1.37
EC50 [4]: 6 nM
EC50 [5]: 7 nM
EC50 [6]: 7 nM
EC50 [7]: 300 nM
EC50 [8]: 15 nM
EC50 [9]: 10 nM
EC50 [10]: 25000 nM
IC50 [11]: > 100000 nM
EC50 [12]: 10 nM
IC100 [13]: 0.01 µM

COC(=O)[C@@H](NP(=O)(O)OC[C@H]1O[C@@H](n2cc(C)c(=O)[nH]c2=O)C[C@@H]1N=[N+]=[N-])C(C)C
IC50 [14]: > 100000 nM
EC50 [15]: 1300 nM
EC50 [16]: 900 nM
EC50 [6]: 350 nM
EC50 [7]: 30000 nM
IC50 [11]: > 100000 nM
EC50 [12]: 350 nM
IC100 [13]: 0.1 µM

COC(=O)[C@@H](Cc1c[nH]c2ccccc12)NP(=O)(O)OC[C@H]1O[C@@H](n2cc(C)c(=O)[nH]c2=O)C[C@@H]1N=[N+]=[N-]
IC50 [14]: > 100000 nM
EC50 [4]: 1000 nM
EC50 [5]: 1000 nM
IC50 [11]: > 100000 nM

COC(=O)[C@H](Cc1ccccc1)NP(=O)(O)OC[C@H]1O[C@@H](n2cc(C)c(=O)[nH]c2=O)C[C@@H]1N=[N+]=[N-] [listing 1 of 2 here]
Concentration (pM (10e6*cells)-1) [2]: 0
Concentration (pM (10e6*cells)-1) [3]: 0.01

CNC(=O)[C@@H](Cc1c[nH]c2ccccc12)NP(=O)(O)OC[C@H]1O[C@@H](n2cc(C)c(=O)[nH]c2=O)C[C@@H]1N=[N+]=[N-]
IC50 [14]: > 100000 nM
EC50 [4]: 400 nM
EC50 [5]: 180 nM
IC50 [11]: > 100000 nM

CNC(=O)[C@@H](Cc1ccccc1)NP(=O)(O)OC[C@H]1O[C@@H](n2cc(C)c(=O)[nH]c2=O)C[C@@H]1N=[N+]=[N-]
IC50 [14]: > 100000 nM
EC50 [4]: 900 nM
EC50 [5]: 100 nM
IC50 [11]: > 100000 nM

COC(=O)[C@H](Cc1ccccc1)NC(=O)OC[C@H]1O[C@@H](n2cc(C)c(=O)[nH]c2=O)C[C@@H]1N=[N+]=[N-].COC(=O)[C@H](Cc1ccccc1)NP(=O)(O)OC[C@H]1O[C@@H](n2cc(C)c(=O)[nH]c2=O)C[C@@H]1N=[N+]=[N-] [listing 1 of 2 here]
inhibition [17]: 99.6%

COC(=O)[C@H](Cc1c[nH]c2ccccc12)NP(=O)(O)OC[C@H]1O[C@@H](n2cc(C)c(=O)[nH]c2=O)C[C@@H]1N=[N+]=[N-]
IC50 [14]: > 100000 nM
EC50 [18]: 4 nM
Concentration (pM (10e6*cells)-1) [2]: 0.01
Concentration (pM (10e6*cells)-1) [3]: 0.22
EC50 [6]: 350 nM
EC50 [7]: 30000 nM
EC50 [8]: < 10 nM
EC50 [9]: 350 nM
EC50 [19]: 2000 nM
EC50 [20]: 350 nM
IC50 [21]: > 100000 nM
Activity [22]: 6.39
EC50 [10]: 40000 nM
EC50 [12]: 350 nM
IC100 [13]: 0.1 µM

COC(=O)[C@@H](Cc1c[nH]c2ccccc12)NP(=O)(O)OC[C@H]1O[C@@H](n2cc(C)c(=O)[nH]c2=O)C[C@@H]1N=[N+]=[N-].COC(=O)[C@H](Cc1c[nH]c2ccccc12)NC(=O)OC[C@H]1O[C@@H](n2cc(C)c(=O)[nH]c2=O)C[C@@H]1N=[N+]=[N-] [listing 1 of 2 here]
inhibition [17]: 60%

COC(=O)[C@@H](Cc1ccccc1)NP(=O)(O)OC[C@H]1O[C@@H](n2cc(C)c(=O)[nH]c2=O)C[C@@H]1N=[N+]=[N-]
IC50 [14]: > 100000 nM
EC50 [4]: 89 nM
EC50 [5]: 80 nM
IC50 [11]: > 100000 nM

COC(=O)[C@H](Cc1ccccc1)NC(=O)OC[C@H]1O[C@@H](n2cc(C)c(=O)[nH]c2=O)C[C@@H]1N=[N+]=[N-].COC(=O)[C@H](Cc1ccccc1)NP(=O)(O)OC[C@H]1O[C@@H](n2cc(C)c(=O)[nH]c2=O)C[C@@H]1N=[N+]=[N-] [listing 2 of 2 here]
Activity [22]: 0.03

COC(=O)[C@@H](Cc1c[nH]c2ccccc12)NP(=O)(O)OC[C@H]1O[C@@H](n2cc(C)c(=O)[nH]c2=O)C[C@@H]1N=[N+]=[N-].COC(=O)[C@H](Cc1c[nH]c2ccccc12)NC(=O)OC[C@H]1O[C@@H](n2cc(C)c(=O)[nH]c2=O)C[C@@H]1N=[N+]=[N-] [listing 2 of 2 here]
Activity [22]: 2.56

COC(=O)[C@H](C)NP(=O)(O)OC[C@H]1O[C@@H](n2cc(C)c(=O)[nH]c2=O)C[C@@H]1N=[N+]=[N-]
IC50 [14]: > 100000 nM
EC50 [4]: 50 nM
EC50 [5]: 30 nM
IC50 [11]: > 100000 nM

CNC(=O)[C@H](Cc1ccccc1)NP(=O)(O)OC[C@H]1O[C@@H](n2cc(C)c(=O)[nH]c2=O)C[C@@H]1N=[N+]=[N-]
IC50 [14]: > 100000 nM
EC50 [4]: 180 nM
EC50 [5]: 250 nM
IC50 [11]: > 100000 nM

CNC(=O)[C@H](Cc1c[nH]c2ccccc12)NP(=O)(O)OC[C@H]1O[C@@H](n2cc(C)c(=O)[nH]c2=O)C[C@@H]1N=[N+]=[N-]
IC50 [14]: > 100000 nM
EC50 [4]: 700 nM
EC50 [5]: 1800 nM
IC50 [11]: > 100000 nM

COC(=O)[C@H](Cc1ccccc1)NP(=O)(O)OC[C@H]1O[C@@H](n2cc(C)c(=O)[nH]c2=O)C[C@@H]1N=[N+]=[N-] [listing 2 of 2 here]
EC50 [1]: < 1 nM
IC50 [14]: > 100000 nM
EC50 [4]: 30000 nM
EC50 [5]: 15000 nM
EC50 [6]: 15000 nM
EC50 [7]: > 100000 nM
EC50 [23]: > 100000 nM
EC50 [8]: 1000 nM
EC50 [9]: 15000 nM
Activity [22]: 6.3
EC50 [10]: 25000 nM
IC50 [11]: > 100000 nM
IC100 [13]: >100 µM

COC(=O)[C@H](CC(C)C)NP(=O)(O)OC[C@H]1O[C@@H](n2cc(C)c(=O)[nH]c2=O)C[C@@H]1N=[N+]=[N-]
IC50 [14]: > 100000 nM
EC50 [4]: 1300 nM
EC50 [5]: 1000 nM
IC50 [11]: > 100000 nM
